Most compounds without a hit are left out; they make up all but 5.8% or so of the library.
T cruzi growth: T. cruzi intracellular proliferation inhibitors, primary screen, cell-based, beta-gal Tulahuen parasites, NIH3T3 host, luminescence; T. cruzi beta-gal in NIH3T3, GalScreen luminescence, 90 h; inhibition, % at 8.34 µM; 77,000 tested, 5.9% active;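 active means mean inhibition above about 93%, with at least 55% of replicates each passing it, limit read from the data, passing the limit was not always enough; inconclusive means only one of those two conditions holds; inactive means neither condition holds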
KDM4C inh: inhibitors of GASC-1 (KDM4C) histone demethylase, primary screen, biochemical, single concentration HTS | AID 720574, 2013 | inhibition, % at 12.5 µM | 96,000 tested, 0.15% active | GST-KDM4C 2-372, H3K9me3 peptide, LANCE TR-FRET | Lysine-specific demethylase 4C (Homo sapiens), Q9H3R0;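 active means mean replicate inhibition above about 25%, with at least 55% of replicates also reaching it, limit read from the data, passing the limit was not always enough; inconclusive means only one of those two conditions met; inactive means neither condition met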
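System: N-terminal GST-fused human GASC-1 (KDM4C) fragment, residues 2-372; amount: enzyme final amount 10 nM; incubation: reaction 30 min RT, detection step 1 h RT; medium: HEPES buffer, pH 7.5, plus ascorbate; technique: LANCE TR-FRET, Eu antibody, ULight-streptavidin, EDTA, ex 340 nm, em 618/671 nm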
IDH1 mut inh: inhibitors of IDH1 R132H reductase, primary screen, biochemical, plate reader, single point | Isocitrate dehydrogenase [NADP] cytoplasmic (Homo sapiens), O75874 | diaphorase/resazurin fluorescence, 60 min | inhibition, % at 10 µM | 70,000 tested, 0.18% active | AID 624101, 2012; in the data active means inhibition above about 34%; inconclusive means no clear call, values can overlap the other calls; inactive means below about 11%;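 further: 0% = DMSO and 100% = no enzyme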
Target sequence (O75874 whole entry R132H): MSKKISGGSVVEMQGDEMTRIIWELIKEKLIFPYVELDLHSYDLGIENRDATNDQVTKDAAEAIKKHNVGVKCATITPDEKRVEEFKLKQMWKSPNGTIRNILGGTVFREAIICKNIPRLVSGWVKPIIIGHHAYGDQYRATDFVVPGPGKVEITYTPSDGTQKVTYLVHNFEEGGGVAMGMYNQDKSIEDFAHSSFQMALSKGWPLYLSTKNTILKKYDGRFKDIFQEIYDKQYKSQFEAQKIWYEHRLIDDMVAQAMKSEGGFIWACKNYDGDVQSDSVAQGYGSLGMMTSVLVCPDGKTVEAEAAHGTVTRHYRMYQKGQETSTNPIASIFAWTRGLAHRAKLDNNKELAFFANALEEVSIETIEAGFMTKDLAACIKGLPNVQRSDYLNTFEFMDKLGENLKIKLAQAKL
Pf Dd2 inh: P. falciparum Dd2 growth inhibitors, primary screen, SYBR Green fluorescence, single dose replicates. 72 h; hits give low values. activity change, % at 10 µM. 94,000 tested, 2.3% active. AID 1159554, 2015; in the data active means activity change below about -80%; inconclusive means no clear call, values can overlap the other calls
The depositor's hits bear a star; ? = inconclusive; · = no result given.

SMILES	T cruzi growth	KDM4C inh	IDH1 mut inh	Pf Dd2 inh
C[C@@H]1CN([C@@H](C)CO)C(=O)Cc2cc(NC(=O)Nc3ccccc3)ccc2O[C@H]1CN(C)Cc1ccc(Oc2ccccc2)cc1	72.3	1.2	1.2	-87.1*
CC(C)NC(=O)Nc1ccc2c(c1)CC(=O)N([C@@H](C)CO)C[C@@H](C)[C@H](CN(C)Cc1ccc(Cl)c(Cl)c1)O2	·	0.5	-1.8	-82.0*
COC(=O)C[C@H]1C[C@H]2c3cc(N(C)C)ccc3O[C@H]2[C@H](CO)O1	-35.6	43.4*	-18.3	-6.1
Cn1c(SCC(=O)N2CCc3ccccc32)nnc1-c1ccco1	·	·	0.2	·
COC(=O)c1ccccc1NC(=O)C1CCCN(S(=O)(=O)c2ccc(Br)cc2)C1 (stereo not given)	·	·	0.3	·
N#C[C@H]1[C@@H](c2ccc(C3=CCCCC3)cc2)[C@H](CO)N1C(=O)c1cccc(F)c1	94.0	-1.1	·	-5.8
C[C@H](CO)N1C[C@H](C)[C@@H](CN(C)Cc2ccc(Oc3ccccc3)cc2)Oc2ccc(NS(=O)(=O)c3cn(C)cn3)cc2CC1=O	-73.9	-0.1	0.5	-90.2*
OC[C@@H]1Nc2ccc(-c3cccc(F)c3)cc2[C@@H]2[C@H]1CCN2Cc1ccncc1	·	5.1	·	-91.6*
C[C@@H]1CN([C@H](C)CO)C(=O)Cc2cc(NC(=O)Nc3ccc(C(F)(F)F)cc3)ccc2O[C@H]1CN(C)C(=O)Nc1cccc2ccccc12	35.9	-1.6	0.1	-84.6*
CCOC(=O)c1c(NC(=O)COc2ccc(C)cc2Br)sc(C)c1C	·	·	0.5	·
COc1ccc(S(=O)(=O)NCCc2ccc(OC)c(OC)c2)cc1Cl	·	·	-0.1	·
C[C@H](NC(=O)N(C)C[C@H]1OCc2ccccc2-c2c(n(C)c3ccccc23)C(=O)N([C@@H](C)CO)C[C@@H]1C)c1ccccc1	91.2	-0.8	·	-80.8*
N#Cc1cccc(-c2ccc3c(c2)[C@H]2[C@H](CCN2Cc2ccncc2)[C@@H](CO)N3)c1	·	6.0	·	-88.6*
Cc1nc(C)c(C(=O)C2C(=O)C(=O)N(CCCN3CCOCC3)C2c2ccncc2)s1 (stereo not given)	·	·	0.0	·
COc1ccc2c3c(n(C)c2c1)[C@@H](CO)N(C(=O)C1CCC1)CC31CCN(C(=O)CN(C)C)CC1	·	0.7	·	-64.5
C[C@@H]1CCCCO[C@H](CN(C)S(=O)(=O)c2ccccc2)[C@H](C)CN([C@@H](C)CO)C(=O)c2cc(NC(=O)CCCN(C)C)ccc2O1	-25.2	2.4	89.0*	-6.9
C[C@@H]1CCCCO[C@H](CN(C)Cc2ccc(C(=O)Nc3ccccc3N)cc2)[C@@H](C)CN([C@@H](C)CO)C(=O)c2cc(NS(=O)(=O)c3ccc(Cl)cc3)ccc2O1	80.7	-1.5	·	-84.9*
C[C@@H]1CN([C@H](C)CO)S(=O)(=O)c2ccc(C#C[C@@H](C)O)cc2O[C@H]1CN(C)C(=O)Nc1ccccc1	76.8	·	·	-92.2*
CC(C)(C)c1cc(C(C)(C)C)n(-c2ccc(-n3cccc3)cc2)n1	·	·	0.2	·
C[C@H](CO)N1C[C@H](C)[C@@H](CN(C)Cc2ccc3c(c2)OCO3)Oc2ccc(NC(=O)Nc3ccc4c(c3)OCO4)cc2CC1=O	78.8	-4.1	0.0	-91.2*
COc1ccc(S(=O)(=O)Nc2ccc3c(c2)C(=O)N([C@H](C)CO)C[C@H](C)[C@@H](CN(C)S(=O)(=O)c2ccc(C)cc2)OCCCC[C@@H](C)O3)cc1	·	-0.4	-1.6	-41.0
CN(c1cccc(NC(=O)c2ccc(CN3CCOCC3)cc2)c1)S(C)(=O)=O	·	·	0.6	·
CC(=O)Nc1ccc(NC(=O)CN(c2ccc(C)c(Cl)c2)S(C)(=O)=O)cc1	·	·	-0.2	·
COc1ccc(CN2C[C@H](C)[C@@H](OC)CN(C)C(=O)c3cc(NC(=O)c4nc5ccccc5s4)ccc3OC[C@@H]2C)cc1	·	-0.3	-0.2	-85.2*
CCCNC(=O)N1[C@H](C#N)[C@H](c2ccc(C#Cc3cccc(F)c3)cc2)[C@H]1CO	93.8	-0.8	·	-85.0*
SMILES	T cruzi growth	KDM4C inh	IDH1 mut inh	Pf Dd2 inh
C[C@H](CO)N1C[C@H](C)[C@H](CN(C)C(=O)c2ccc(F)cc2)OCc2ccccc2-c2c(n(C)c3ccccc23)C1=O	59.7	-1.8	0.5	-85.7*
COc1ccc2c3c(n(C)c2c1)[C@@H](CO)N(C(=O)C1CCCC1)CC31CN(C(=O)Nc2cccc(F)c2)C1	·	-2.1	·	-88.2*
COc1ccc(C#Cc2cccc(-c3nc(C(=O)N[C@@H]4CCN(Cc5ccccc5)C4)cc4c3[C@H](CCO)N(S(=O)C(C)(C)C)C4)c2)cc1OC (stereo not given in full)	·	·	·	-84.4*
C[C@H]1CN([C@@H](C)CO)C(=O)Cc2cc(NC(=O)Nc3ccccc3)ccc2O[C@H]1CN(C)Cc1ccc(Oc2ccccc2)cc1	64.4	-2.2	-0.6	-5.8
OC[C@@H]1[C@@H](c2ccc(-c3cccnc3)cc2)[C@H]2CN(CC3CC3)CCCCN12	44.2	-0.7	·	-48.8
C[C@@H]1CN([C@@H](C)CO)C(=O)c2cc(C#CCc3ccccc3)cnc2O[C@H]1CN(C)CC1CCCC1	88.2	8.9	11.0	-86.4*
C[C@@H]1CN([C@H](C)CO)C(=O)c2cc(C#CCc3ccccc3)cnc2O[C@H]1CN(C)C(=O)C1CCCCC1	105.5	0.2	1.9	-82.8*
COC(=O)c1sc(NC(=O)COc2ccc(C(C)C)cc2)c(C#N)c1C	·	·	0.1	·
CCOC(=O)c1ccccc1NC(=O)C(C)Oc1ccc2c(C)cc(=O)oc2c1 (stereo not given)	·	·	1.2	·
C[C@@H]1CCCCO[C@H](CN(C)S(=O)(=O)c2ccc(Cl)cc2)[C@@H](C)CN([C@H](C)CO)C(=O)c2cc(NC(=O)CCCCCC(=O)Nc3ccccc3N)ccc2O1	·	-1.1	0.0	-85.3*
C=CCN(CC=C)C(=O)Cc1ccc(Br)cc1	·	·	1.1	·
COc1ccc(C(=O)N(Cc2nc(-c3ccc(Cl)cc3)no2)C(C)C)cc1[N+](=O)[O-]	·	·	-0.1	·
O=S(=O)(Cc1ccccc1)N1CCCCN2[C@H](CO)[C@H](c3ccc(-c4ccncc4)cc3)[C@@H]2C1	-70.2	-0.6	·	-2.5
O=C(Nc1ccc2c(c1)[C@@H]1C[C@H](CC(=O)N3CCc4ccccc4C3)O[C@@H](CO)[C@@H]1O2)Nc1ccccc1F	·	-6.5	-0.2	-27.1
CCNC(=O)C[C@@H]1CC[C@@H]2[C@@H](COc3ccc(NC(=O)c4ccc5c(c4)OCO5)cc3C(=O)N2C)O1	26.7	-1.0	·	-10.8
COc1ccc2c3c(n(C)c2c1)[C@H](CO)N(C(=O)C1CCC1)CC31CCN(C(=O)CN(C)C)CC1	·	-0.2	·	-81.5*
CS(=O)(=O)N(CC(=O)Nc1ccccc1C(=O)N1CCCC1)c1cccc(F)c1	·	·	0.1	·
Cc1nnc(SCC(=O)Nc2ccccc2C(F)(F)F)n1-c1ccc(Cl)cc1	·	·	0.0	·
